Data taken from ChEMBL document CHEMBL1143761, “Synthesis and bioactivities of 6,7,8-trimethoxy-N-aryl-4-aminoquinazoline derivatives” (Bioorg Med Chem, 2007).
Calls of active or inactive are those of the source. No cut-off for these calls is given here.

Assays:
[1] = tested on: PC-3; experiment: Growth inhibition of human PC3 cells after 72 hrs by MTT assay; type: functional, cell-based
Summary of the method: (§1)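 Cell lines were grown in RPMI 1640 with 10% fetal bovine serum and plated at 2 × 10³ cells/well. Compounds were taken up in DMSO, diluted in medium, and applied over a 1–100 range for 72 h, with 0.1% DMSO as control. MTT formazan was read at 595 nm. IC50 came from the dose–response curve, from three separate experiments each run in triplicate.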

[2] = tested on: Bcap37; experiment: Growth inhibition of human Bcap37 cells after 72 hrs by MTT assay; type: functional, cell-based; summary of the method: as §1
[3] = tested on: BGC-823; experiment: Growth inhibition of human BGC823 cells after 72 hrs by MTT assay; type: functional, cell-based; summary of the method: as §1
[4] = tested on: A-431; experiment: Growth inhibition of human A431 cells after 72 hrs by MTT assay; type: functional, cell-based; summary of the method: as §1
[5] = target: Mitogen-activated protein kinase 3 (Homo sapiens) (UniProt P27361); experiment: Inhibition of EGF-induced ERK1 phosphorylation in PC3 cells at 20 uM after 60 mins; type: cell-based; details: PC-3
Mitogen-activated protein kinase 3 (Homo sapiens), sequence (P27361 whole entry): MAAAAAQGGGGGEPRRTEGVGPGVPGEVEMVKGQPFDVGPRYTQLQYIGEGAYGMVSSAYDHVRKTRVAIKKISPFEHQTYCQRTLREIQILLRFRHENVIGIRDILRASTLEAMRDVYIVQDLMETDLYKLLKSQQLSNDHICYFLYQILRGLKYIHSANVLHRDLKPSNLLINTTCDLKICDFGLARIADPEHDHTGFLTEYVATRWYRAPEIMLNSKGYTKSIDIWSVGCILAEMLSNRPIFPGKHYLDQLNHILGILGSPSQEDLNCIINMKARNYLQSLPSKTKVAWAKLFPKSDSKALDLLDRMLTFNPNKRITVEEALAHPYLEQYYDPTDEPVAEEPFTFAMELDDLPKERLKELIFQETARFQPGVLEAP
Summary of the method: (§2)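 PC3 cells were grown in RPMI 1640 with 10% FBS at 37 °C for 36–48 h, then serum-starved for 24 h. They were pretreated with compound at 20 for 60 min, then stimulated with EGF for 10 min and quenched on ice. Lysates were immunoblotted with anti-phospho-ERK1/2 monoclonal antibody overnight at 4 °C, then secondary antibody for 2–3 h at 25 °C, with ECL detection.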

[6] = target: Mitogen-activated protein kinase 1 (Homo sapiens) (UniProt P28482); experiment: Inhibition of EGF-induced ERK2 phosphorylation in PC3 cells at 20 uM after 60 mins; type: cell-based; details: PC-3; summary of the method: as §2
Mitogen-activated protein kinase 1 (Homo sapiens), sequence (P28482 whole entry): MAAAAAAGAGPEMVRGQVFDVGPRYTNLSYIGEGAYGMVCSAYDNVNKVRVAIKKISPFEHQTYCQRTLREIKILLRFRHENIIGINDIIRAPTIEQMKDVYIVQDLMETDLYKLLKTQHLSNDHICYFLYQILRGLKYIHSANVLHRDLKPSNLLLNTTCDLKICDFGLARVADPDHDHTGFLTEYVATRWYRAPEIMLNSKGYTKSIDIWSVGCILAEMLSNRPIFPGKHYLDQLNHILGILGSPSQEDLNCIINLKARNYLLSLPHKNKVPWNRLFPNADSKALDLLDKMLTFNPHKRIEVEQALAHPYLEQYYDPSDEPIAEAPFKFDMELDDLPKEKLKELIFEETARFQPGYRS

Structure (SMILES)	IC50 ([1]; Homo sapiens, PC-3, 72 h) [µM]	IC50 ([3]; bgc-823) [µM]	IC50 ([4]; Homo sapiens, A-431, 72 h) [µM]	IC50 ([3]; Homo sapiens, BGC-823, 72 h) [µM]	IC50 ([1]; pc-3) [µM]	Activity [5]	Activity [6]	IC50 ([4]; a-431) [µM]	IC50 ([2]; Homo sapiens, Bcap37, 72 h) [µM]	IC50 ([2]; bcap37) [µM]
COc1cc2c(Nc3ccc(Br)cc3)ncnc2c(OC)c1OC	23.4		42.1	23.8					31.2	
COc1cc2c(Nc3cccc(F)c3)ncnc2c(OC)c1OC [listing 1 of 2 here]	35.6		29.7	29.9					21	
COc1cc2c(Nc3ccccc3[N+](=O)[O-])ncnc2c(OC)c1OC	31.2		31	21					29.9	
COc1cc2c(Nc3ccc(Cl)cc3)ncnc2c(OC)c1OC	31		19	34.4					52.2	
COc1cc2c(Nc3ccc([N+](=O)[O-])cc3)ncnc2c(OC)c1OC	25.5		45.2	32.2					28.9	
COc1cc2c(Nc3cccc([N+](=O)[O-])c3)ncnc2c(OC)c1OC	24.4		37.7	39					31.1	
COc1cc2c(Nc3cccc(F)c3)ncnc2c(OC)c1OC [listing 2 of 2 here]		28.9			25.3					22.1
COc1cc2c(Nc3ccc(Br)cc3Cl)ncnc2c(OC)c1OC	21		51.5	31					89	
COc1cc2c(Nc3ccc(F)cc3)ncnc2c(OC)c1OC	24.5		29	39.6					28.7	
COc1cc(Nc2ncnc3c(OC)c(OC)c(OC)cc23)cc(OC)c1OC	30		65.4	23.1					76.5	
COc1cc2c(=NCc3ccccc3)[nH]cnc2c(OC)c1OC	36.7		21.2	37.7					65.4	
COc1cc2c(Nc3cccc(Br)c3)ncnc2c(OC)c1OC [listing 2 of 2 here]		12.1			12.6			11		21

Continued, in another order:

IC50 ([1]; Homo sapiens, PC-3, 72 h) [µM]	IC50 ([3]; bgc-823) [µM]	IC50 ([4]; Homo sapiens, A-431, 72 h) [µM]	IC50 ([3]; Homo sapiens, BGC-823, 72 h) [µM]	IC50 ([1]; pc-3) [µM]	Activity [5]	Activity [6]	IC50 ([4]; a-431) [µM]	Structure (SMILES)	IC50 ([2]; Homo sapiens, Bcap37, 72 h) [µM]	IC50 ([2]; bcap37) [µM]
8.9	5.8	7.6						COc1cc2c(Nc3cccc(Br)c3)ncnc2c(OC)c1OC [listing 1 of 2 here]	12.3	
10		12	11.9					COc1cc2c(N[C@@H](C)c3ccccc3)ncnc2c(OC)c1OC	12.9	
9.8		9	9.9					COc1cc2c(cc1Nc1ncnc3c(OC)c(OC)c(OC)cc13)oc1ccccc12	8.1	
18.8		72.1	36.7					COc1cc2c(Nc3ccccc3F)ncnc2c(OC)c1OC	63.2	
18.8		21	12					COc1cc2c(N[C@H](C)c3ccccc3)ncnc2c(OC)c1OC	23.2	
20.1		22.2	35.4					COc1cc2c(Nc3ccc(O)cc3)ncnc2c(OC)c1OC	45.5	
8.9			16.8		Active	Active		COc1cc2ncnc(Nc3cccc(Br)c3)c2cc1OC	13.7	
19		32.1	19					COc1cc2c(Nc3cccc(Cl)c3)ncnc2c(OC)c1OC	21	
